aDG glyco act: increases alpha dystroglycan glycosylation; 360,000 tested, 0.22% active; activation, % at 10 µM; Pro5-aDG cells, alpha-DG glycosylation AlphaScreen (IIH6); 0% Pro5, 100% B10-LARGE cell signal;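 active = activation of at least 8% versus controls, or a plate z-score of at least 8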;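 note: Pro5 are CHO cells carrying HIG-tagged alpha-DG that lacks glycosylation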
XBP1 UPR activ: activators of adaptive arm of unfolded protein response (XBP1); activation, % at 20 µM; CHO-XBP1 luciferase reporter, IRE1-XBP1 UPR activation, luminescence; percent of tunicamycin response, DMSO as zero; 330,000 tested, 0.33% active;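 active = versus positive control, 20 µM dose yields 30% or more activation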
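Material – CHO cell line with stable XBP1 luciferase reporter · Buffer or medium – F12 plus 10% FBS · Compound – single point, 20 µM final compound, 1% DMSO · Schedule – 16-18 h cell attachment at 37 °C, then 6 h compound exposure · Signal – Steady-Glo luminescence read · Benchmarks – high control tunicamycin 10 µg/mL final, low control DMSO vehicle only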
CHOP UPR activ: apoptotic UPR (CHOP) activation; CHO-CHOP luciferase reporter, luminescence; percent of tunicamycin response over DMSO baseline; activation, % at 10 µM; 330,000 tested, 0.34% active; AID 449763;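 active = at 10 µM dose, activation of 40% or more, normalized to positive control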
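measured by = luciferase luminescence | assay system = CHO-CHOP cells, stable luciferase reporter of PERK-eIF2a-CHOP signalling | amount = 500 reporter cells seeded per well | timing = 6 h compound exposure at 37 °C after overnight seeding | controls = positive tunicamycin 10 µg/mL, negative DMSO alone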
MPTP inh: permeability transition pore inhibition; isolated mouse mitochondria, Ca2+ swelling absorbance, 30 min; inhibition, % at 10 µM; 360,000 tested, 1.4% active; AID 602449;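 active = inhibition of 50% or more, scaled per plate between neutral and stimulator controls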
GRIN3A LBD mod: modulators (binders) of human NR3A ligand-binding domain; NR3A LBD differential scanning fluorimetry, Tm shift; 0% = protein alone, 100% = glycine-bound protein; Tm shift relative to glycine control, % at 25 µM; 340,000 tested, 2.5% active;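 active = melting temperature shift of at least 10% of the positive control shift, at one fixed dose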
CHOP inh: CHOP inhibition in unfolded protein response. inhibition, % at 10 µM. 220,000 tested, 3.8% active. CHO-K1 CHOP-promoter luciferase, tunicamycin-induced, 15-18 h. AID 2732;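 active = compounds that reduced the stress-induced luciferase reporter signal by more than about 70% of percent inhibition, limit read from the data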
MPTP counter: Rhodamine 123 counter-screen of mitochondrial pore hits; shares compounds with MPTP inh; isolated mitochondria, membrane potential, Rhodamine 123 fluorescence; inhibition, % at 10 µM; 5,000 tested, 78% active; in the data active = inhibition above about 22%
MPTP swell DR: MPTP inhibition, dose response swelling confirmation; shares compounds with MPTP inh; isolated mitochondria swelling, absorbance; IC50, µM; 780 tested, 58% active; AID 651561; in the data active = IC50 below about 20 µM
MPTP counter DR: active in counter-screen for permeability transition pore inhibitors; shares compounds with MPTP inh; isolated mitochondria counterscreen, fluorescence read-out; IC50, µM; 780 tested, 49% active; in the data active = IC50 below about 80 µM
A number is an active result; 0 = inactive; - = no result given. Compounds with a hit are over-represented: about 5.6% of the library has one in this group of screens.

SMILES | aDG glyco act | XBP1 UPR activ | CHOP UPR activ | MPTP inh | GRIN3A LBD mod | CHOP inh | MPTP counter | others
N#C/C(=N\Nc1cccc(C(F)(F)F)c1)C(=O)c1csc(-c2cccnc2)n1 | 0 | 0 | 0 | 84 | 11 | 0 | 61
O=C(CN1CCCC1)N1c2ccccc2Sc2ccc(C(F)(F)F)cc21 | 0 | 0 | 0 | 0 | 0 | 0 | -
COc1ccccc1OCCCCOc1ccccc1C(C)=O | 0 | 0 | 0 | 61 | 0 | 0 | 61
CC(C(=O)Nc1ccc2c(c1)OCO2)n1cnc2c1c(=O)n(C)c(=O)n2C (stereo unspecified) | 0 | 0 | 0 | 0 | 0 | - | -
CCOC(=O)Cc1csc(NC(=O)Nc2ccc(F)cc2)n1 | 0 | 0 | 0 | 0 | 0 | 0 | -
CC1=NN(c2ccccc2)C(=O)/C1=C/c1ccc(Cl)cc1 | 0 | 0 | 0 | 98 | 0 | - | 84
Nc1c(-c2ccccc2)nc(Cl)nc1-c1ccccc1 | 0 | 0 | 0 | 0 | 0 | 0 | -
Oc1ccc(Br)cc1-c1ccn[nH]1 | 0 | 0 | 0 | 0 | 0 | 0 | -
CCOC(=O)N1CCC(NC(=O)C2CCCN(Cc3nc(-c4cccc(Cl)c4)oc3C)C2)CC1 (stereo unspecified) | 0 | 0 | 0 | 94 | 0 | 85 | 51
Cc1nc2c(C(=O)NCCC(C)C)c[nH]n2c(=O)c1Cc1ccccc1F | 0 | 0 | 0 | 78 | 0 | 0 | 59
O=C(Nc1cccc(C(=O)N2CCOCC2)c1)C1CCCC1 | 0 | - | - | 0 | 0 | - | -
CCCCCCC[C@@H](C/C=C/CCC(=O)N(C)C/C(=C/Cl)C/C(=C\C(=O)N1C[C@H](O)CC1=O)OC)OC | 0 | 0 | 0 | 74 | 0 | - | 102
FC(F)Sc1ccc(NC(=S)NC2CCCCC2)cc1 | 0 | 0 | 0 | 101 | 15 | 95 | 79
C/C(=N\NC(=O)c1ccc(Cl)cc1)c1ccc2[nH]ccc2c1 | 0 | 0 | 0 | 0 | 0 | - | -
COCCn1c(C)cc(C(=O)CSc2nc(C)cc(C)c2C#N)c1C | 0 | 0 | 0 | 66 | 0 | 0 | 0 | MPTP swell DR=0;MPTP counter DR=58
COc1ccc(-c2nc3ccc(C(=O)NCCCN4CCOCC4)cc3nc2-c2ccc(OC)cc2)cc1 | 0 | 0 | 0 | 84 | 0 | - | 0 | MPTP swell DR=4.9;MPTP counter DR=0
CCCCCN=C(N)N/N=C/c1c[nH]c2ccc(OC)cc12 | 0 | 0 | 0 | 85 | 0 | - | 23
CCOc1ccc2nc(NC(=O)c3ccco3)sc2c1 | 0 | 0 | 0 | 0 | 0 | - | -
CN(C)c1nc(-c2ccccc2)ns1 | 0 | 0 | 0 | 0 | 0 | 0 | -
NCCCCCCNS(=O)(=O)c1cccc2c(Cl)cccc12 | 0 | 0 | 0 | 108 | 0 | 0 | 0 | MPTP swell DR=7.4;MPTP counter DR=46
O=C(COC(=O)Cc1ccc(Br)cc1)Nc1ccc(Cl)cn1 | 0 | 0 | 0 | 0 | 0 | - | -
CC1CCC(C(C)C)C(OCC(O)CNC(C)c2ccccc2)C1 (stereo unspecified) | 0 | 0 | 0 | 77 | 0 | 93 | 25
CCN1CCN(c2cc(-c3ccccc3)nc3cc(-c4cccc(F)c4)nn23)CC1 | 0 | 0 | 0 | 99 | 0 | 0 | 0 | MPTP swell DR=11;MPTP counter DR=0
N=c1n(CCO)c2ccccc2n1CCOc1ccccc1 | 0 | 0 | 0 | 0 | 0 | 0 | -
C/C=C/c1ccc(OCC(=O)OCc2csc(Nc3ccc(C)cc3)n2)c(OC)c1 | 0 | 0 | 0 | 0 | 0 | 0 | -
SMILES | aDG glyco act | XBP1 UPR activ | CHOP UPR activ | MPTP inh | GRIN3A LBD mod | CHOP inh | MPTP counter | others
COC(=O)CCN1CCC2CC1c1cc(N3CCCCC3)ccc12 (stereo unspecified) | 0 | - | - | 0 | - | - | -
O=C(N/N=C/c1cccc(O)c1)c1csc2ccccc12 | 0 | 0 | 0 | 108.5 | 22.3 | 0 | 0 | MPTP swell DR=1.07;MPTP counter DR=0
Cc1cn2c(N)c(C=C3C=C(Cl)C(=O)C(Cl)=C3)c(=O)nc2s1 | 0 | 0 | 0 | 87 | 0 | 0 | 83
Cc1cc(/C=C2\SC(=S)N(C)C2=O)c(C)n1-c1ccccc1O | 0 | 0 | 0 | 92 | 0 | - | 67
N#C/C(=C\c1cc(Cl)cc(Cl)c1O)C(=O)NC1CCCCC1 | 0 | 0 | 0 | 60.8 | 0 | 0 | 67.5
COc1ccc(/C=C2\CCCC(C(=O)C(F)(F)F)=C2O)cc1 | 0 | 0 | 0 | 0 | 0 | 0 | -
COCCNc1nc2c(c(=O)n(C)c(=O)n2C)n1Cc1cccc(C(F)(F)F)c1 | 0 | 0 | 0 | 82 | 0 | 0 | 71
O=C(CSc1nc2ccccc2s1)NNC(=S)Nc1ccc(Br)cc1 | 0 | 0 | 0 | 82 | 27 | 0 | 83
Cc1noc(C)c1C(=O)OCC(=O)NC(=O)c1ccc(C(C)(C)C)cc1 | 0 | - | - | 0 | - | - | -
O=C(Nc1ccccc1-c1nc2ccccc2[nH]1)c1ccc(N2C(=O)CCC2=O)cc1 | 0 | 0 | 0 | 0 | 0 | 0 | -
Cc1ccc2cc(C#N)c(N3CCCN(S(=O)(=O)c4ccccc4)CC3)nc2c1 | 0 | 0 | 0 | 0 | 0 | 0 | -
CC(=O)c1c(C)oc2c1cc(O)c1ccccc12 | 0 | 0 | 0 | 0 | 0 | 0 | -
Cc1cc(/C=C2/SC(=S)N(c3cccc(Cl)c3)C2=O)c(C)n1-c1cccnc1 | 0 | 0 | 0 | 63 | 0 | - | 78
CCOC(=O)c1ccc(NC(=O)CCc2nc(-c3ccc(C)cc3)no2)cc1 | 0 | 0 | 0 | 85 | 0 | 0 | 85
O=[N+]([O-])c1ccc(N/N=C/c2sc(N3CCOCC3)nc2-c2ccccc2)c(S(=O)(=O)Nc2ccccc2Cl)c1 | 0 | - | - | 91 | 0 | 85 | 65
COc1ccc(NS(=O)(=O)c2ccc(C)c(C(=O)NCCCn3ccnc3)c2)cc1 | 0 | - | - | 0 | - | - | -
O=C(CSc1ncnc2c1oc1ccccc12)Nc1cccc(Cl)c1 | 0 | 0 | 0 | 0 | 0 | 0 | -
O=C(COc1ccc([N+](=O)[O-])cc1)Nc1cc(C(=O)O)cc(C(=O)O)c1 | 0 | 0 | 0 | 0 | 0 | 0 | -
O=C(Oc1cccc(/C=N/Nc2nc(Nc3ccccc3)nc(N3CCOCC3)n2)c1)c1ccco1 | 0 | 0 | 0 | 0 | 0 | 0 | -
O=[N+]([O-])/C(C=Nc1ccccc1O)=C\Nc1ccccc1O | 0 | - | - | 83 | 0 | 0 | 0
Cc1cc(C)cc(NC(=O)C2(c3ccccc3)CC2(Cl)Cl)c1 (stereo unspecified) | 0 | 0 | 0 | 71 | 0 | 0 | 76
COc1cc(CNCc2ccncc2)cc(Br)c1OCc1ccccc1F | 0 | 0 | 0 | 94 | 0 | 0 | 65
CCc1ccc(NC(=O)C2(c3ccccc3)CC2(Cl)Cl)cc1 (stereo unspecified) | 0 | 0 | 0 | 53 | 0 | 0 | 72
